Source: ChEMBL document CHEMBL4433237, “6,6'-Dihydroxythiobinupharidine as a poison of human type II topoisomerases” (Bioorg Med Chem Lett, 2019)
Activity calls are given as the source filed them. The calls are words filed in the database; no cut-off is given here.

What was measured:
[1] = target: DNA topoisomerase 2-alpha (Homo sapiens) (UniProt P11388); experiment: (§1) Inhibition of recombinant human topoisomerase-2alpha expressed in Saccharomyces cerevisiae assessed as increase in double-stranded DNA cleavage at 0 to 1000 uM using supercoiled pBR322 DNA as substrate incubated for 6 mins measured after 30 mins by ethidium bromide staining based agarose gel electrophoresis method relative to control
Chain of DNA topoisomerase 2-alpha (Homo sapiens) (P11388 whole entry, the tested form may be a part): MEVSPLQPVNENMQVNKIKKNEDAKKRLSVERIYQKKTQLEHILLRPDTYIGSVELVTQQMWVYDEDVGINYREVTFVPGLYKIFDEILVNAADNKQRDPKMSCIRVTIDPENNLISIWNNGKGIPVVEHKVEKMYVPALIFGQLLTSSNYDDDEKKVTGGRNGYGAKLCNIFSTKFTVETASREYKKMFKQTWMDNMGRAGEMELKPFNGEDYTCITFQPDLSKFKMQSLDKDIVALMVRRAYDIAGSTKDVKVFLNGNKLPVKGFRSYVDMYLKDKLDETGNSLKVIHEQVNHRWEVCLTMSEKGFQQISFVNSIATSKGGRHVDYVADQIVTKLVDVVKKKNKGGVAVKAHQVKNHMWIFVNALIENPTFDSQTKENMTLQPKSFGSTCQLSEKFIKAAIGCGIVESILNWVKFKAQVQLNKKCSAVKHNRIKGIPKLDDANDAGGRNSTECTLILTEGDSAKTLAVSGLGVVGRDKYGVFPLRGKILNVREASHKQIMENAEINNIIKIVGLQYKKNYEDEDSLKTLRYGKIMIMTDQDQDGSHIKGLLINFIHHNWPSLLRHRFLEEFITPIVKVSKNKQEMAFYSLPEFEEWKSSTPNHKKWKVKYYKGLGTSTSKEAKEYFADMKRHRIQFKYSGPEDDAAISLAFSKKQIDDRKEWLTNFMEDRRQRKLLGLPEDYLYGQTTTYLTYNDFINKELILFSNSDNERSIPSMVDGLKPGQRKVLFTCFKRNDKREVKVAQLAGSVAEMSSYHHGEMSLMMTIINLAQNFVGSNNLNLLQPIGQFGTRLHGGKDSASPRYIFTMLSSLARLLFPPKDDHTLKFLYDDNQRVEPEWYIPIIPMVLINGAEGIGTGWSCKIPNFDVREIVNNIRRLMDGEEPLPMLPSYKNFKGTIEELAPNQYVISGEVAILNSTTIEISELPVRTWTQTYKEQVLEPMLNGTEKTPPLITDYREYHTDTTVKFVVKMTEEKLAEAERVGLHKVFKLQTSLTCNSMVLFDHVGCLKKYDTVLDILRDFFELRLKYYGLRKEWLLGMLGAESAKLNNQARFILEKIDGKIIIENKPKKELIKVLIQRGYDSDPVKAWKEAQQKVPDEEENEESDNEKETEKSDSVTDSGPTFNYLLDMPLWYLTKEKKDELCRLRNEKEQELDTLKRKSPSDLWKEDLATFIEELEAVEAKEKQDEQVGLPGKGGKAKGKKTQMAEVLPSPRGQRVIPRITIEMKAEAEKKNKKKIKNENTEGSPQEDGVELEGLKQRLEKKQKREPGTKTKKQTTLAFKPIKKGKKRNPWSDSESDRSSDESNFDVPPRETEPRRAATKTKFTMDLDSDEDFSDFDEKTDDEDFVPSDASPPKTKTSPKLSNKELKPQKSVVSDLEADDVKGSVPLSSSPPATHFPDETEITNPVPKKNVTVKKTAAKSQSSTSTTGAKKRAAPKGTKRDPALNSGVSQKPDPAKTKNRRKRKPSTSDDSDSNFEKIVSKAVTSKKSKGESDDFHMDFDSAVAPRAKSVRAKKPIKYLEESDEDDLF
Outline: (§2)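 Human topoisomerase IIα or IIβ with negatively supercoiled plasmid. Cleavage trapped with SDS. Supercoiled, nicked and linear forms resolved on ethidium bromide-stained agarose gels. Cleavage normalized to linear standards set to 100%. Three independent experiments.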

[2] = target: DNA topoisomerase 2-alpha (Homo sapiens) (UniProt P11388); experiment: (§3) Covalent poison activity at recombinant human topoisomerase-2alpha expressed in Saccharomyces cerevisiae assessed as decrease in pBR322 DNA cleavage up to 1000 uM using supercoiled pBR322 DNA as substrate incubated for 6 mins and measured after 30 mins in presence of ascorbic acid by ethidium bromide staining based agarose gel electrophoresis method relative to control
[3] = target: DNA topoisomerase 2-alpha (Homo sapiens) (UniProt P11388); experiment: Poison activity at recombinant human topoisomerase-2alpha expressed in Saccharomyces cerevisiae assessed as rate of DNA ligation time at 0 to 500 uM incubated for 6 mins by agarose gel electrophoresis method (reference value: 12.5 sec)
Homo sapiens [4] = organism: Homo sapiens; experiment: (§4) Covalent poison activity at recombinant human topoisomerase-2alpha N- and C-terminal domain deletion mutant assessed as increase in pBR322 DNA cleavage at 0 to 1000 uM using supercoiled pBR322 DNA as substrate incubated for 6 mins and measured after 30 mins by ethidium bromide staining based agarose gel electrophoresis method relative to control
Outline: (§5)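 Plasmid cleavage with topoisomerase IIα truncations: C-terminal deletion construct keeping the N-terminal portion or catalytic core, residues 431–1193, lacking both N- and C-terminal domains. Compound at 0–1000 μM. Cleavage complexes trapped with SDS. Negatively supercoiled, nicked and linear forms resolved on ethidium bromide-stained agarose gels. Cleavage normalized to linear standards set to 100%.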

[5] = target: DNA topoisomerase 2-alpha (Homo sapiens) (UniProt P11388); experiment: (§6) Poison activity at recombinant human topoisomerase-2alpha expressed in Saccharomyces cerevisiae assessed as increase in double-stranded DNA cleavage at 500 uM using supercoiled pBR322 DNA as substrate preincubated for 120 sec followed by substrate addition incubated for 6 mins and measured after 30 mins by ethidium bromide staining based agarose gel electrophoresis method relative to control
Outline: (§7)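 500 μM compound preincubated with topoisomerase IIα for varying times before DNA addition. Double-stranded breaks measured and expressed relative to the zero-time level set to 1.0. Three independent experiments.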

Homo sapiens [6] = organism: Homo sapiens; experiment: as §4, with “human N-terminal” for “human”, “topoisomerase-2alpha” for “topoisomerase-2alpha N- and”, “mutant expressed in Saccharomyces cerevisiae” for “mutant”; outline: as §5
DNA = experiment: Induction of DNA cleavage in supercoiled pBR322 DNA at 500 uM incubated for 6 mins measured after 30 mins by ethidium bromide staining based agarose gel electrophoresis method relative to control; assay type: nucleic-acid assay; settings: Escherichia coli
Outline: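 Control with enzyme omitted: 500 μM compound incubated with plasmid DNA alone under DNA cleavage assay conditions. Products resolved on ethidium bromide-stained agarose gel. Two independent experiments.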

[7] = target: DNA topoisomerase 2-alpha (Homo sapiens) (UniProt P11388); experiment: as §1, with “cleavage at 500 uM using” for “cleavage at 0 to 1000 uM using”, “30 mins in presence of EDTA by ethidium” for “30 mins by ethidium”
Outline: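 Human topoisomerase IIα, plasmid DNA and 500 μM compound. After reaction, mixtures treated with 25 mM EDTA before SDS to remove active-site Mg2+, versus reactions stopped with SDS before EDTA. Cleavage read on ethidium bromide-stained agarose gel. Two independent experiments.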

[8] = target: DNA topoisomerase 2-alpha (Homo sapiens) (UniProt P11388); experiment: as §3, with “dithiothreitol” for “ascorbic acid”
[9] = target: DNA topoisomerase 2-alpha (Homo sapiens) (UniProt P11388); experiment: as §6, with “assessed as enzyme inactivation time by measuring increase in” for “assessed as increase in”; outline: as §7
[10] = target: DNA topoisomerase 2-alpha (Homo sapiens) (UniProt P11388); experiment: as §3, with “glutathione” for “ascorbic acid”
[11] = target: DNA topoisomerase 2-beta (Homo sapiens) (UniProt Q02880); experiment: as §1, with “topoisomerase-2beta” for “topoisomerase-2alpha”; outline: as §2
Chain of DNA topoisomerase 2-beta (Homo sapiens) (Q02880 whole entry): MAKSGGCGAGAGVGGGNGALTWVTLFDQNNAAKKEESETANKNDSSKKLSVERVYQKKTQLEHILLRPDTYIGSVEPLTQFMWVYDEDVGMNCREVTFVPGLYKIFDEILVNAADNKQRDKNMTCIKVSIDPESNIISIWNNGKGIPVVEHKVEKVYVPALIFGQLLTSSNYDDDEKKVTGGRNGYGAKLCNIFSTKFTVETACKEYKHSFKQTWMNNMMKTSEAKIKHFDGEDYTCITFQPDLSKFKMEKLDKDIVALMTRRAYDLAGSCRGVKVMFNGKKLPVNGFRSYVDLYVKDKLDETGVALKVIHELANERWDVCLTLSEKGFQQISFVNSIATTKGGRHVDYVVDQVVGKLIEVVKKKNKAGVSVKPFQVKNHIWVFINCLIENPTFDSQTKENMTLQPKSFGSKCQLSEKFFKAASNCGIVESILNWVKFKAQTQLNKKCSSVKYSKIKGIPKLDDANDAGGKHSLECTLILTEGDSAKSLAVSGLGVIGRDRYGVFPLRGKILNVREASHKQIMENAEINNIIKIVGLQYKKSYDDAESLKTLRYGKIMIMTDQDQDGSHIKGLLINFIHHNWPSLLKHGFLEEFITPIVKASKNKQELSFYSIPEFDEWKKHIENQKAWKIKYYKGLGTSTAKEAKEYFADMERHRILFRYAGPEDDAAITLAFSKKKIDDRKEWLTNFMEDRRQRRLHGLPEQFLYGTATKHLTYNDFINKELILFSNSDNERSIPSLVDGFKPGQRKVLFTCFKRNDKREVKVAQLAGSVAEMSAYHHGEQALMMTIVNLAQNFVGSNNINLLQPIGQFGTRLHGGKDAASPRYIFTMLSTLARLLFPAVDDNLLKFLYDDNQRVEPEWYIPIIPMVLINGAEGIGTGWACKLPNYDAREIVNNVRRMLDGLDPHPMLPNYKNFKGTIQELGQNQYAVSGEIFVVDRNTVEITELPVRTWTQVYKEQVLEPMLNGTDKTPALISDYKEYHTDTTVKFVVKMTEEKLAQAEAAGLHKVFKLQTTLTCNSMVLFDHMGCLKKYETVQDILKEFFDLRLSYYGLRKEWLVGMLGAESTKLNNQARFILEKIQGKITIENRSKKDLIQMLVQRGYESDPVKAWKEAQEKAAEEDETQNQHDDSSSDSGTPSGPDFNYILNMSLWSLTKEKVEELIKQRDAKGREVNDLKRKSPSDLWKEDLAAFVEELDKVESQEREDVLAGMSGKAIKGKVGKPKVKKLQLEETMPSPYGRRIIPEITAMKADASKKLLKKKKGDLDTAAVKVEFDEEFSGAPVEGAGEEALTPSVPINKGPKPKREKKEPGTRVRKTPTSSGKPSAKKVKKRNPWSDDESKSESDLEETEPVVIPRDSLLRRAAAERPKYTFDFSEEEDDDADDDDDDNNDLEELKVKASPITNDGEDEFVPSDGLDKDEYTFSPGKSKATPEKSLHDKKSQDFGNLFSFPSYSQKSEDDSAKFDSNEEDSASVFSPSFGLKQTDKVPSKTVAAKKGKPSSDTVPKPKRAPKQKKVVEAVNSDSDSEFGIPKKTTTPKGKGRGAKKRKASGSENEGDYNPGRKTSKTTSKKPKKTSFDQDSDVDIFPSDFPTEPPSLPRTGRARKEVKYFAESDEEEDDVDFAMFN

[12] = target: DNA topoisomerase 2-alpha (Homo sapiens) (UniProt P11388); experiment: Poison activity at recombinant human topoisomerase-2alpha expressed in Saccharomyces cerevisiae assessed as stabilization of DNA-enzyme cleavage complex at 500 uM using supercoiled pBR322 DNA as substrate incubated for 10 mins and measured after 0 to 240 mins by ethidium bromide staining based agarose gel electrophoresis method
Homo sapiens [13] = organism: Homo sapiens; experiment: as §4, with “50” for “0 to 1000”
Outline: (§8)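 Enzyme is a human topoisomerase IIα catalytic core (residues 431–1193) lacking the N- and C-terminal domains. Negatively supercoiled plasmid is the substrate. Double-stranded breaks are read as linear plasmid on ethidium bromide-stained agarose gels and compared with a linear standard. Values are means ± SD of three independent experiments.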

Homo sapiens [14] = organism: Homo sapiens; experiment: as §4, with “100” for “0 to 1000”; outline: as §8

Row | Structure (SMILES) | fold change (FC) [1] | Activity [2] | T1/2 [3] [s] | Activity (Homo sapiens [4]) | inhibition [5] [%] | Activity (Homo sapiens [6]) | Activity (DNA) | inhibition [7] | Activity [8] | T1/2 [9] [s] | Activity [10] | fold change (FC) [11] | Activity [12] | Activity (Homo sapiens [13]) | Activity (Homo sapiens [14])
1 | C[C@@H]1CC[C@@H](c2ccoc2)N2[C@H]1CC[C@@]1(CS[C@@]3(CC[C@H]4[C@H](C)CC[C@@H](c5ccoc5)N4[C@@H]3O)C1)[C@H]2O | 8 | inactive | 11 | inactive | 100 | Active | inactive | inactive | inactive | 30 | inactive | 3 | Active | – | –
2 | COc1cc([C@@H]2c3cc4c(cc3[C@@H](O[C@@H]3O[C@@H]5CO[C@@H](C)O[C@H]5[C@H](O)[C@H]3O)[C@H]3COC(=O)[C@H]23)OCO4)cc(OC)c1O | – | – | – | – | – | – | – | – | – | – | – | – | – | Active | Active
